Legend:
[1] = tested on: CD4^+ T cells from PBLs of melanoma patients; test: In vitro sensitization of PBLs with peptide and intracellular cytokine staining; type: cell-based, human; details: for patients with peptide-specific spontaneous CD4^+ T cells: 16 patients with stage IV LAGE-1^+/NY-ESO-1^+ melanoma, ICS after 10–12 d IVS; for Th1/Th2 Spontaneous Response Test by ICS, response type / Number of IFN-γ–producing CD4^+ T cells / number of IL-5–producing CD4^+ T cells: PBLs, 10–12 d IVS with the peptide, ICS; for Number of IFN-γ–producing CD4^+ T cells / number of IL-5–producing CD4^+ T cells: background subtracted
[2] = tested on: Serum NY-ESO-1– and LAGE-1b–specific Abs; test: ELISA of patient sera on plates coated with peptide or protein; type: binding, human; details: among the 16 patients with NY-ESO-1^+/LAGE-1^+ tumors
Outline: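 Plates coated overnight at 4°C with recombinant NY-ESO-1 protein or 18-aa overlapping LAGE-1b peptides (P132–P210), 1 µg/ml in 15 mM Na₂CO₃/30 mM NaHCO₃ pH 9.6 with 0.02% NaN₃. Blocked overnight at 4°C with PBS/2% BSA. Patient sera (NY-ESO-1⁺/LAGE-1⁺ or negative tumors) in PBS/2% BSA, 4-fold dilution series, 2 h RT. Goat anti-human IgG-AP 1 h RT. Phosphatase substrate 25 min RT, read immediately.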

[3] = tested on: LAGE-1–specific CD4^+ T cell clones; test: IFN-γ ELISPOT, CD4+ T cell clones with peptide-pulsed L.DR cells; type: cell-based, human; details: 48-h IFN-γ ELISPOT
[4] = irrelevant control peptide (1 µg/ml), all healthy donors and patients, 6 h ICS

Question: For “HIVpol711–725: irrelevant HIV-derived control peptide in ICS [reference compound]”, which “mean value of IFN-γ–producing CD4^+ T cells” value [1, 4] is on record?
Answer: Its value is 25 per 10^5 CD4^+ T cells.

Question: What about the “mean value of IL-5–producing CD4^+ T cells” value [1, 4] of the same substance?
Answer: The value was 22 per 10^5 CD4^+ T cells.

Question: How did the “patients with peptide-specific spontaneous CD4^+ T cells” value [1] turn out when “LAGE-1_97–114: 18-aa overlapping synthetic peptide, LAGE-1 positions 97–114; immunodominant epitope (SSPMEAELVRRILSRDAA; UniProt O75638 97-114, looked up, fragment)” was run?
Answer: The value was 7 out of 16.

Question: And the “Th1/Th2 Spontaneous Response Test by ICS, response type” value (shortened to “Th1/Th2 Spontaneous Response Test”) ([1]; patient MP2)?
Answer: Its value is “Th2 (0, 100)”.

Question: What about the “Number of IFN-γ–producing CD4^+ T cells” value ([1]; patient MP2) of the same substance?
Answer: Its value is 0 per 10^5 CD4^+ T cells.

Question: And the “number of IL-5–producing CD4^+ T cells” value ([1]; patient MP2)?
Answer: The value was 100 per 10^5 CD4^+ T cells.

Question: And the “Th1/Th2 Spontaneous Response Test” value ([1]; patient MP4)?
Answer: The value was “Th1 (101, 18)”.

Question: What about the “Number of IFN-γ–producing CD4^+ T cells” value ([1]; patient MP4) of the same substance?
Answer: Its value is 101 per 10^5 CD4^+ T cells.

Question: And the “number of IL-5–producing CD4^+ T cells” value ([1]; patient MP4)?
Answer: The value was 18 per 10^5 CD4^+ T cells.

Question: And the “Th1/Th2 Spontaneous Response Test” value ([1]; patient MP6)?
Answer: Its value is “Th1 (110, 20)”.

Question: What about the “Number of IFN-γ–producing CD4^+ T cells” value ([1]; patient MP6) of the same substance?
Answer: Its value is 110 per 10^5 CD4^+ T cells.

Question: What about the “number of IL-5–producing CD4^+ T cells” value ([1]; patient MP6) of the same substance?
Answer: Its value is 20 per 10^5 CD4^+ T cells.

Question: And the “Th1/Th2 Spontaneous Response Test” value ([1]; patient MP7)?
Answer: Its value is “Th2 (0, 435)”.

Question: And the “Number of IFN-γ–producing CD4^+ T cells” value ([1]; patient MP7)?
Answer: Its value is 0 per 10^5 CD4^+ T cells.

Question: And the “number of IL-5–producing CD4^+ T cells” value ([1]; patient MP7)?
Answer: Its value is 435 per 10^5 CD4^+ T cells.

Question: And the “Th1/Th2 Spontaneous Response Test” value ([1]; patient MP9)?
Answer: The value was “Th1/Th2 (83, 193)”.

Question: And the “Number of IFN-γ–producing CD4^+ T cells” value ([1]; patient MP9)?
Answer: Its value is 83 per 10^5 CD4^+ T cells.

Question: And the “number of IL-5–producing CD4^+ T cells” value ([1]; patient MP9)?
Answer: Its value is 193 per 10^5 CD4^+ T cells.

Question: What about the “Th1/Th2 Spontaneous Response Test” value ([1]; patient MP15) of the same substance?
Answer: Its value is “Th1/Th2 (60, 530)”.

Question: What about the “Number of IFN-γ–producing CD4^+ T cells” value ([1]; patient MP15) of the same substance?
Answer: Its value is 60 per 10^5 CD4^+ T cells.

Question: What about the “number of IL-5–producing CD4^+ T cells” value ([1]; patient MP15) of the same substance?
Answer: The value was 530 per 10^5 CD4^+ T cells.

Question: And the “Th1/Th2 Spontaneous Response Test” value ([1]; patient MP16)?
Answer: Its value is “Th1 (170, 0)”.

Question: And the “Number of IFN-γ–producing CD4^+ T cells” value ([1]; patient MP16)?
Answer: The value was 170 per 10^5 CD4^+ T cells.

Question: What about the “number of IL-5–producing CD4^+ T cells” value ([1]; patient MP16) of the same substance?
Answer: The value was 0 per 10^5 CD4^+ T cells.

Question: Which “patients with peptide-specific spontaneous CD4^+ T cells” value [1] does the source give for “LAGE-1_104–121: 18-aa overlapping synthetic peptide, LAGE-1 positions 104–121; immunodominant epitope (LVRRILSRDAAPLPRPGA; UniProt O75638 104-121, looked up, fragment)” here?
Answer: The value was 10 out of 16.

Question: What about the “Th1/Th2 Spontaneous Response Test” value ([1]; patient MP1) of the same substance?
Answer: The value was “Th1/Th2 (213, 79)”.

Question: And the “Number of IFN-γ–producing CD4^+ T cells” value ([1]; patient MP1)?
Answer: The value was 213 per 10^5 CD4^+ T cells.

Question: And the “number of IL-5–producing CD4^+ T cells” value ([1]; patient MP1)?
Answer: Its value is 79 per 10^5 CD4^+ T cells.

Question: What about the “Th1/Th2 Spontaneous Response Test” value ([1]; patient MP2) of the same substance?
Answer: Its value is “Th2 (0, 110)”.

Question: What about the “Number of IFN-γ–producing CD4^+ T cells” value ([1]; patient MP2) of the same substance?
Answer: The value was 0 per 10^5 CD4^+ T cells.

Question: And the “number of IL-5–producing CD4^+ T cells” value ([1]; patient MP2)?
Answer: Its value is 110 per 10^5 CD4^+ T cells.

Question: And the “Th1/Th2 Spontaneous Response Test” value ([1]; patient MP3)?
Answer: Its value is “Th1 (130, 0)”.

Question: What about the “Number of IFN-γ–producing CD4^+ T cells” value ([1]; patient MP3) of the same substance?
Answer: Its value is 130 per 10^5 CD4^+ T cells.

Question: And the “number of IL-5–producing CD4^+ T cells” value ([1]; patient MP3)?
Answer: The value was 0 per 10^5 CD4^+ T cells.

Question: And the “Th1/Th2 Spontaneous Response Test” value ([1]; patient MP5)?
Answer: The value was “Th1/Th2 (505, 80)”.

Question: And the “Number of IFN-γ–producing CD4^+ T cells” value ([1]; patient MP5)?
Answer: Its value is 505 per 10^5 CD4^+ T cells.

Question: And the “number of IL-5–producing CD4^+ T cells” value ([1]; patient MP5)?
Answer: The value was 80 per 10^5 CD4^+ T cells.

Question: What about the “Th1/Th2 Spontaneous Response Test” value ([1]; patient MP6) of the same substance?
Answer: Its value is “Th1/Th2 (351, 185)”.

Question: And the “Number of IFN-γ–producing CD4^+ T cells” value ([1]; patient MP6)?
Answer: The value was 351 per 10^5 CD4^+ T cells.

Question: And the “number of IL-5–producing CD4^+ T cells” value ([1]; patient MP6)?
Answer: The value was 185 per 10^5 CD4^+ T cells.

Question: And the “Th1/Th2 Spontaneous Response Test” value ([1]; patient MP7)?
Answer: The value was “Th2 (0, 543)”.

Question: What about the “Number of IFN-γ–producing CD4^+ T cells” value ([1]; patient MP7) of the same substance?
Answer: Its value is 0 per 10^5 CD4^+ T cells.

Question: What about the “number of IL-5–producing CD4^+ T cells” value ([1]; patient MP7) of the same substance?
Answer: Its value is 543 per 10^5 CD4^+ T cells.

Question: What about the “Th1/Th2 Spontaneous Response Test” value ([1]; patient MP8) of the same substance?
Answer: The value was “Th1/Th2 (341, 221)”.

Question: And the “Number of IFN-γ–producing CD4^+ T cells” value ([1]; patient MP8)?
Answer: Its value is 341 per 10^5 CD4^+ T cells.

Question: And the “number of IL-5–producing CD4^+ T cells” value ([1]; patient MP8)?
Answer: Its value is 221 per 10^5 CD4^+ T cells.

Question: What about the “Th1/Th2 Spontaneous Response Test” value ([1]; patient MP9) of the same substance?
Answer: Its value is “Th1/Th2 (205, 65)”.

Question: What about the “Number of IFN-γ–producing CD4^+ T cells” value ([1]; patient MP9) of the same substance?
Answer: Its value is 205 per 10^5 CD4^+ T cells.

Question: And the “number of IL-5–producing CD4^+ T cells” value ([1]; patient MP9)?
Answer: The value was 65 per 10^5 CD4^+ T cells.

Question: What about the “Th1/Th2 Spontaneous Response Test” value ([1]; patient MP12) of the same substance?
Answer: Its value is “Th1 (270, 0)”.

Question: What about the “Number of IFN-γ–producing CD4^+ T cells” value ([1]; patient MP12) of the same substance?
Answer: Its value is 270 per 10^5 CD4^+ T cells.

Question: And the “number of IL-5–producing CD4^+ T cells” value ([1]; patient MP12)?
Answer: The value was 0 per 10^5 CD4^+ T cells.

Question: And the “Th1/Th2 Spontaneous Response Test” value ([1]; patient MP14)?
Answer: Its value is “Th1 (400, 0)”.

Question: And the “Number of IFN-γ–producing CD4^+ T cells” value ([1]; patient MP14)?
Answer: Its value is 400 per 10^5 CD4^+ T cells.

Question: And the “number of IL-5–producing CD4^+ T cells” value ([1]; patient MP14)?
Answer: Its value is 0 per 10^5 CD4^+ T cells.

Question: How did the “patients with peptide-specific spontaneous CD4^+ T cells” value [1] turn out when “LAGE-1b118–135: 18-aa overlapping synthetic peptide, LAGE-1b positions 118–135; immunodominant epitope (RPGAVLKDFTVSGNLLFM; LAGE-1b; UniProt O75638 118-135, looked up, fragment)” was run?
Answer: The value was 9 out of 16.

Question: For “LAGE-1b167–184: 18-aa overlapping synthetic peptide, LAGE-1b positions 167–184 (DLRTPKHKVSEQRPGTPG; LAGE-1b; UniProt O75638 167-184, looked up, fragment)”, which “number of patients with high titers of LAGE-1b Abs recognizing the peptide” value [2] is on record?
Answer: The value was 4.

Question: For “LAGE-1b188–210: overlapping synthetic peptide, LAGE-1b positions 188–210 (PEGAQGDGCRGVAFNVMFSAPHI; LAGE-1b; UniProt O75638 188-210, looked up, fragment)”, which “number of patients with high titers of LAGE-1b Abs recognizing the peptide” value [2] is on record?
Answer: Its value is 4.

Question: For “NY-ESO-1_104–121: NY-ESO-1 peptide overlapping the LAGE-1_104–121 sequence, control (LARRSLAQDAPPLPVPGV; UniProt P78358 104-121, looked up, fragment)”, which “recognition of peptide by LAGE-1_104–121–specific CD4^+ T cell clone 116/12” value [3] is on record?
Answer: Its value is “did not recognize”.
